What was measured:
Assay in all cases: TR-FRET of indisulam-induced ternary complex
Assay type in all cases: binding
[1] = target: RBM39 (Homo sapiens, UniProt Q14498+Q66K64)
Procedure, shortened: (§1)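 Purified His-DCAF15–DDB1–DDA1 (SF9 co-expression) and RBM39 aa 250–330-3xFLAG (E. coli, His tag TEV-cleaved), each 0.1 μM final, with 1 nM Eu-anti-6xHis donor and 5 ng/μL anti-FLAG-XL665 acceptor. Test compound titrated, 5 min at room temperature. Excitation 360 nm; 665/620 nm ratio. Run in triplicate; EC50 from four-parameter fit.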

[2] = target: RBM23 (Homo sapiens, UniProt Q66K64+Q86U06)
[3] = target: DCAF15 (Homo sapiens, UniProt Q14498+Q66K64)
Procedure, shortened: as §1

An EC50 [1] of 2.27 µM, an EC50 [2] of 2.58 µM and an EC50 [3] of 2.27 µM were found for `NS(=O)(=O)c1ccc(S(=O)(=O)Nc2cccc3c(Cl)c[nH]c23)cc1` [indisulam] in this work.

Reference: publication PMC7950731 (Cell reports, 2019)
